Source: ChEMBL document CHEMBL1123499, “Synthesis, saludiuretic, and antihypertensive activity of 6,7-disubstituted 1(2H)- and 3,4-dihydro-1(2H)-phthalazinones” (1986)

Tests used:
[1] = species on record: Rattus norvegicus; assay: Saluretic activity in rats after 0-24 hours, as sodium ion concentration in urine; assay type: functional
Summary of the method: (§1)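 Male Sabra rats (170-200 g), fasted 18 h, dosed orally 50 mg/kg in saline at 25 mL/kg, eight per compound, two per metabolic cage, no food or water. Urine collected 5 and 24 h after dosing and centrifuged. Chloride titrated with Hg(NO3)2/diphenylcarbazone after HNO3 acidification; Na+ and K+ by atomic absorption.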

[2] = species on record: Rattus norvegicus; assay: Saluretic activity in rats after 0-24 hours, as chloride ion concentration in urine; assay type: functional; summary of the method: as §1
[3] = species on record: Rattus norvegicus; assay: Saluretic activity in rats after 5-24 hours, as potassium ion concentration in urine; assay type: functional; summary of the method: as §1
[4] = species on record: Rattus norvegicus; assay: Saluretic activity in rats after 0-24 hours, as ratio of Na+/K+ ion concentration in urine; assay type: functional; summary of the method: as §1
[5] = species on record: Rattus norvegicus; assay: Saluretic activity in rats after 0-5 hours, as potassium ion concentration in urine; assay type: functional; summary of the method: as §1
[6] = species on record: Rattus norvegicus; assay: Diuretic activity in rats at time intervals of 5-24 hours; assay type: functional, Urine
Summary of the method: (§2)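 Male Sabra rats (170-200 g), starved 18 h, given 50 mg/kg by stomach tube in saline (25 mL/kg load), eight per compound, saline and furosemide controls run alongside. Held two per metabolic cage at 22 °C without food or water. Urine volume measured at 5 and 24 h collections.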

[7] = species on record: Rattus norvegicus; assay: Saluretic activity in rats after 5-24 hours, as ratio of Na+/K+ ion concentration in urine; assay type: functional; summary of the method: as §1
[8] = species on record: Rattus norvegicus; assay: Diuretic activity in rats at time intervals of 0-5 hours; assay type: functional, Urine; summary of the method: as §2
[9] = species on record: Rattus norvegicus; assay: Diuretic activity in rats at time intervals of 0-24 hours; assay type: functional, Urine; summary of the method: as §2
[10] = species on record: Rattus norvegicus; assay: Saluretic activity in rats after 0-5 hours, as sodium ion concentration in urine; assay type: functional; summary of the method: as §1
[11] = species on record: Rattus norvegicus; assay: Saluretic activity in rats after 0-5 hours, as chloride ion concentration in urine; assay type: functional; summary of the method: as §1
[12] = species on record: Rattus norvegicus; assay: Saluretic activity in rats after 5-24 hours, as sodium ion concentration in urine; assay type: functional; summary of the method: as §1
[13] = species on record: Rattus norvegicus; assay: Saluretic activity in rats after 5-24 hours, as chloride ion concentration in urine; assay type: functional; summary of the method: as §1
[14] = species on record: Rattus norvegicus; assay: Saluretic activity in rats after 0-24 hours, as potassium ion concentration in urine; assay type: functional; summary of the method: as §1
[15] = species on record: Rattus norvegicus; assay: Saluretic activity in rats after 0-5 hours, as ratio of Na+/K+ ion concentration in urine; assay type: functional; summary of the method: as §1

Row | SMILES | Saluretic activity [1] [m equiv kg-1] | Saluretic activity [2] [m equiv kg-1] | Saluretic activity [3] [m equiv kg-1] | Ratio [4] | Saluretic activity [5] [m equiv kg-1] | Diuretic activity [6] [mL] | Ratio [7] | Diuretic activity [8] [mL] | Diuretic activity [9] [mL] | Saluretic activity [10] [m equiv kg-1] | Saluretic activity [11] [m equiv kg-1] | Saluretic activity [12] [m equiv kg-1] | Saluretic activity [13] [m equiv kg-1] | Saluretic activity [14] [m equiv kg-1] | Ratio [15]
1 | NS(=O)(=O)c1cc2cnnc(O)c2cc1Cl | 10.44 | 9.12 | 3.19 | 1.83 | 2.51 | 3.2 | 1.35 | 5.6 | 8.8 | 6.14 | 4.1 | 4.3 | 5.02 | 5.7 | 2.44
2 | NS(=O)(=O)c1cc2c(=O)n(-c3cccc(C(F)(F)F)c3)ncc2cc1Cl | 6.25 |  | 3.04 | 1.45 | 1.27 | 4.4 | 1.33 | 2.2 | 6.6 | 2.18 |  |  |  | 4.31 | 1.72
3 | NS(=O)(=O)c1cc2c(cc1Cl)C(=O)N(Cc1ccccc1)NC2 | 9.51 | 10.53 | 3.29 | 1.83 | 1.92 | 3.6 | 1.67 | 4 | 7.6 | 4.01 | 5.14 | 5.5 | 5.39 | 5.21 | 2.1
4 | NS(=O)(=O)c1cc2c(=O)n(Cc3ccco3)ncc2cc1Cl | 6.08 | 5.26 | 2.16 | 1.63 | 1.58 | 1 | 1.11 | 1.8 | 2.8 | 3.68 | 3.8 | 2.4 | 1.46 | 3.74 | 2.83
5 | NS(=O)(=O)c1cc2c(O)nncc2cc1Sc1ccccc1 | 7.87 | 8.44 | 4.25 | 1.38 | 1.45 | 4.7 | 1.17 | 2.9 | 7.6 | 2.9 | 3.97 | 4.97 | 4.47 | 5.7 | 2
6 | Cn1ncc2cc(S(N)(=O)=O)c(Sc3ccccc3)cc2c1=O | 8.6 | 8.31 | 3.42 | 1.86 | 1.2 | 3.8 | 1.92 | 2.1 | 5.9 | 2.05 | 2.33 | 6.55 | 5.98 | 4.62 | 1.7
